# pIC50: −log10 of the molar value. Active and inactive are the calls of the source. No cut-off for these calls is given here.
# What was measured:
# [1] = target: T1, Polyamine deacetylase HDAC10 (Homo sapiens, UniProt Q969S8); experiment: Inhibition of tubastatin-Alexa647-tracer binding to recombinant GST-tagged HDAC10 (unknown origin) measured after 1 hr by TR-FRET assay
# T1 sequence (Q969S8 whole entry): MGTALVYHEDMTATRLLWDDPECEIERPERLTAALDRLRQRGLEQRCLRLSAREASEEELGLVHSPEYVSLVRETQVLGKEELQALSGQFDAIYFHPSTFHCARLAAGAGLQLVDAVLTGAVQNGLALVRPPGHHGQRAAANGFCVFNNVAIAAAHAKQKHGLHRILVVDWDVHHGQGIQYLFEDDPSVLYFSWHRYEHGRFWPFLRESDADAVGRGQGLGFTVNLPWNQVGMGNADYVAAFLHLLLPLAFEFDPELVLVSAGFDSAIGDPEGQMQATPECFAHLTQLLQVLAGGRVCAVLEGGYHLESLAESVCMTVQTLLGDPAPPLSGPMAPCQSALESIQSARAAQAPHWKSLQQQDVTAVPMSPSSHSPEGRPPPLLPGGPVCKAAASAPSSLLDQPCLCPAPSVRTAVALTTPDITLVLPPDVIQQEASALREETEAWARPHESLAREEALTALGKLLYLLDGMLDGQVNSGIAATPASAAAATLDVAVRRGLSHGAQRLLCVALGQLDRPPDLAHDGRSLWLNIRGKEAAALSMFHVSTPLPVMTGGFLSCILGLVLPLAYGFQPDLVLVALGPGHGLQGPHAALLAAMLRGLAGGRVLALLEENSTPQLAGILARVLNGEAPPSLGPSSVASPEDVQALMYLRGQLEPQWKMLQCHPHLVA
# [2] = target: T1, Polyamine deacetylase HDAC10; experiment: Inhibition of dye-labeled tracer binding to HDAC10 (unknown origin) transfected in human HeLa cells measured after 2 hrs by nano-luciferase reporter gene-based BRET assay; format: cell-based
# [3] = target: T2, Protein deacetylase HDAC6 (Homo sapiens, UniProt Q9UBN7); experiment: Inhibition of dye-labeled tracer binding to HDAC6 (unknown origin) transfected in human HeLa cells measured after 2 hrs by nano-luciferase reporter gene-based BRET assay; format: cell-based
# T2 sequence (Q9UBN7 whole entry): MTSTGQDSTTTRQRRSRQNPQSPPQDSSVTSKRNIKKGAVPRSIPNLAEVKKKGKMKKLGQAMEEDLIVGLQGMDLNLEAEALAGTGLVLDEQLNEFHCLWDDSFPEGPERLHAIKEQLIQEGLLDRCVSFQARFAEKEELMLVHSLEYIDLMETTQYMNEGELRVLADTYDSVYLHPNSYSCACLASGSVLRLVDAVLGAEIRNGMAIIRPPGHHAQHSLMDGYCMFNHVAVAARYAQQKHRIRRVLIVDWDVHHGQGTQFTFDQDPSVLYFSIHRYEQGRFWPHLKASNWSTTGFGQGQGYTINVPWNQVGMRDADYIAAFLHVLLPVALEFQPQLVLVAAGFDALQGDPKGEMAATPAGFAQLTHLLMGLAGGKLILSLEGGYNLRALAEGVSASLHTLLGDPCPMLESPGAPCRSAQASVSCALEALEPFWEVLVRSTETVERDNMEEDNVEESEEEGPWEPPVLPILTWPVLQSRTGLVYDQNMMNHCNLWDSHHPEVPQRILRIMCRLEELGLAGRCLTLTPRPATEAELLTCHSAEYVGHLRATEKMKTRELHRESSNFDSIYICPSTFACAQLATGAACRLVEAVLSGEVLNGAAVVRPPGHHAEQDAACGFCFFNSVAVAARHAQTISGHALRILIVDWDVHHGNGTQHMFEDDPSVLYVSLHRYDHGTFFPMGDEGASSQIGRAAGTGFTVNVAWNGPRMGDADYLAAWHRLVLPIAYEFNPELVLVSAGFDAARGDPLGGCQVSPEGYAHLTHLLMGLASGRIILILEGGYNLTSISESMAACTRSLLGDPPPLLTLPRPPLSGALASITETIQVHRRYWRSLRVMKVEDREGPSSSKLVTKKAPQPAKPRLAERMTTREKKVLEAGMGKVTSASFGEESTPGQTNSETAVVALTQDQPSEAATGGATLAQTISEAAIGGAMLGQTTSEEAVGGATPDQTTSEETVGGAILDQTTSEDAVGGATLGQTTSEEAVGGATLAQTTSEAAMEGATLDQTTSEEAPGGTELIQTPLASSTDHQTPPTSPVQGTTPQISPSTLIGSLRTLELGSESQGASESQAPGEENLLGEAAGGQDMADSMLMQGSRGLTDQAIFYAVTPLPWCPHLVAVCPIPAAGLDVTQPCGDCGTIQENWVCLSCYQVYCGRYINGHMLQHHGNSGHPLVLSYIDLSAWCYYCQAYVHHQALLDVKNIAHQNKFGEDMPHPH
# Method in brief: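 Live-cell target engagement by BRET: cells overexpressing nano-luciferase-tagged HDAC6 or HDAC10 are given a dye-labelled tracer and the nano-luciferase substrate, and a competing binder disrupts BRET. pIC50 comes from pooled data of two biological replicates, each run in triplicate. The selectivity fold is taken from the HDAC10 and HDAC6 BRET values.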
# Histone deacetylase 1 = Histone deacetylase 1 (Homo sapiens, UniProt Q13547); experiment: Inhibition of recombinant full-length C-terminal FLAG-fused/His-tagged human HDAC1 expressed in baculovirus infected Sf9 insect cells measured after 40 mins by HDAC-Glo1/2 luminescent assay
# Chain of Histone deacetylase 1 (Q13547 whole entry, the tested form may be a part): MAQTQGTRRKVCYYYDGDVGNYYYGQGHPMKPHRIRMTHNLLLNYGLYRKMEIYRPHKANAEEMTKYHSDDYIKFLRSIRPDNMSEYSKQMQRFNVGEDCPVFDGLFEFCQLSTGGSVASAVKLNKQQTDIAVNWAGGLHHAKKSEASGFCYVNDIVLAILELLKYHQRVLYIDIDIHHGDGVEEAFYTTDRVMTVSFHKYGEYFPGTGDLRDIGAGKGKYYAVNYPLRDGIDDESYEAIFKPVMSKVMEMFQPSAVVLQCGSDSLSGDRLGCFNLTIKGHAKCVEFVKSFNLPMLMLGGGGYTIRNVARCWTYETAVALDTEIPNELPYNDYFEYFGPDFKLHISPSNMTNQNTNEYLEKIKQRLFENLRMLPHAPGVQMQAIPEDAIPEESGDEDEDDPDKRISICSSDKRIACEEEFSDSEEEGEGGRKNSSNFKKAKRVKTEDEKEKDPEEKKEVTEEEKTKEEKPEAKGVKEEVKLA
# Histone deacetylase 2 = Histone deacetylase 2 (Homo sapiens, UniProt Q92769); experiment: Inhibition of recombinant full-length C-terminal His-tagged human HDAC2 expressed in baculovirus infected Sf9 insect cells measured after 40 mins by HDAC-Glo1/2 luminescent assay; format: cell-based
# Chain of Histone deacetylase 2 (Q92769 whole entry, the tested form may be a part): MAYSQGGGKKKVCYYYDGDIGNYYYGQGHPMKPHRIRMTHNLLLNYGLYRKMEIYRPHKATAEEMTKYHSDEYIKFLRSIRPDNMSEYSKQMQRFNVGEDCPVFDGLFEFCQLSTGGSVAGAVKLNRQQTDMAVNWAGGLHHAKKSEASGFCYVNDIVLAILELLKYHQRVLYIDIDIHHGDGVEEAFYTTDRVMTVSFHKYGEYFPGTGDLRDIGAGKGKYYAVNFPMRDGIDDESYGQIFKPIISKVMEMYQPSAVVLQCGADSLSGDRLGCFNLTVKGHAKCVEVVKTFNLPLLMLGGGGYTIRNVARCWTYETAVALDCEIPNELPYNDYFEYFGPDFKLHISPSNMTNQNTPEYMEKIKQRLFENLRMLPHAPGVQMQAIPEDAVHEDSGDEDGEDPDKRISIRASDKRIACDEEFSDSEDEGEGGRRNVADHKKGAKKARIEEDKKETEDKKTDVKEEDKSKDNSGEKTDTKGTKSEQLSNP
# [4] = target: Histone deacetylase 3/Nuclear receptor corepressor 2 (HDAC3/NCoR2) (Homo sapiens, UniProt O15379); experiment: Inhibition of human recombinant full length C-terminal His-tagged HDAC3 (1 to 428 residues)/N-terminal GST-tagged NCOR2 (395 to 489 residues) expressed in baculovirus infected insect cells measured after 40 mins by HDAC-Glo1/2 luminescent assay
# Chain of Histone deacetylase 3/Nuclear receptor corepressor 2 (HDAC3/NCoR2) (O15379 whole entry, the tested form may be a part): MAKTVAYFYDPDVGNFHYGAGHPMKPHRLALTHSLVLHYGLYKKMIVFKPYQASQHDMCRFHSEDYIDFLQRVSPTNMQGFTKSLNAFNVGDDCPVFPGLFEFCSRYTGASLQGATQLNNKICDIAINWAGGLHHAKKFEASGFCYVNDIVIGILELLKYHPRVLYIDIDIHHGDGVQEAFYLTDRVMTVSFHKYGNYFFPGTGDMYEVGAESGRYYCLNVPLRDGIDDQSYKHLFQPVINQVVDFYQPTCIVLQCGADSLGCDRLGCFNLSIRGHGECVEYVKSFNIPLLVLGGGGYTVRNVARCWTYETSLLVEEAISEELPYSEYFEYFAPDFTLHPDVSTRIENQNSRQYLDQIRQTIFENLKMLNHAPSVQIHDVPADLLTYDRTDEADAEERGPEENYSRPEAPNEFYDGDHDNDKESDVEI
# Chain of Histone deacetylase 3/Nuclear receptor corepressor 2 (HDAC3/NCoR2) (Q9Y618 whole entry, further chain, the tested form may be a part): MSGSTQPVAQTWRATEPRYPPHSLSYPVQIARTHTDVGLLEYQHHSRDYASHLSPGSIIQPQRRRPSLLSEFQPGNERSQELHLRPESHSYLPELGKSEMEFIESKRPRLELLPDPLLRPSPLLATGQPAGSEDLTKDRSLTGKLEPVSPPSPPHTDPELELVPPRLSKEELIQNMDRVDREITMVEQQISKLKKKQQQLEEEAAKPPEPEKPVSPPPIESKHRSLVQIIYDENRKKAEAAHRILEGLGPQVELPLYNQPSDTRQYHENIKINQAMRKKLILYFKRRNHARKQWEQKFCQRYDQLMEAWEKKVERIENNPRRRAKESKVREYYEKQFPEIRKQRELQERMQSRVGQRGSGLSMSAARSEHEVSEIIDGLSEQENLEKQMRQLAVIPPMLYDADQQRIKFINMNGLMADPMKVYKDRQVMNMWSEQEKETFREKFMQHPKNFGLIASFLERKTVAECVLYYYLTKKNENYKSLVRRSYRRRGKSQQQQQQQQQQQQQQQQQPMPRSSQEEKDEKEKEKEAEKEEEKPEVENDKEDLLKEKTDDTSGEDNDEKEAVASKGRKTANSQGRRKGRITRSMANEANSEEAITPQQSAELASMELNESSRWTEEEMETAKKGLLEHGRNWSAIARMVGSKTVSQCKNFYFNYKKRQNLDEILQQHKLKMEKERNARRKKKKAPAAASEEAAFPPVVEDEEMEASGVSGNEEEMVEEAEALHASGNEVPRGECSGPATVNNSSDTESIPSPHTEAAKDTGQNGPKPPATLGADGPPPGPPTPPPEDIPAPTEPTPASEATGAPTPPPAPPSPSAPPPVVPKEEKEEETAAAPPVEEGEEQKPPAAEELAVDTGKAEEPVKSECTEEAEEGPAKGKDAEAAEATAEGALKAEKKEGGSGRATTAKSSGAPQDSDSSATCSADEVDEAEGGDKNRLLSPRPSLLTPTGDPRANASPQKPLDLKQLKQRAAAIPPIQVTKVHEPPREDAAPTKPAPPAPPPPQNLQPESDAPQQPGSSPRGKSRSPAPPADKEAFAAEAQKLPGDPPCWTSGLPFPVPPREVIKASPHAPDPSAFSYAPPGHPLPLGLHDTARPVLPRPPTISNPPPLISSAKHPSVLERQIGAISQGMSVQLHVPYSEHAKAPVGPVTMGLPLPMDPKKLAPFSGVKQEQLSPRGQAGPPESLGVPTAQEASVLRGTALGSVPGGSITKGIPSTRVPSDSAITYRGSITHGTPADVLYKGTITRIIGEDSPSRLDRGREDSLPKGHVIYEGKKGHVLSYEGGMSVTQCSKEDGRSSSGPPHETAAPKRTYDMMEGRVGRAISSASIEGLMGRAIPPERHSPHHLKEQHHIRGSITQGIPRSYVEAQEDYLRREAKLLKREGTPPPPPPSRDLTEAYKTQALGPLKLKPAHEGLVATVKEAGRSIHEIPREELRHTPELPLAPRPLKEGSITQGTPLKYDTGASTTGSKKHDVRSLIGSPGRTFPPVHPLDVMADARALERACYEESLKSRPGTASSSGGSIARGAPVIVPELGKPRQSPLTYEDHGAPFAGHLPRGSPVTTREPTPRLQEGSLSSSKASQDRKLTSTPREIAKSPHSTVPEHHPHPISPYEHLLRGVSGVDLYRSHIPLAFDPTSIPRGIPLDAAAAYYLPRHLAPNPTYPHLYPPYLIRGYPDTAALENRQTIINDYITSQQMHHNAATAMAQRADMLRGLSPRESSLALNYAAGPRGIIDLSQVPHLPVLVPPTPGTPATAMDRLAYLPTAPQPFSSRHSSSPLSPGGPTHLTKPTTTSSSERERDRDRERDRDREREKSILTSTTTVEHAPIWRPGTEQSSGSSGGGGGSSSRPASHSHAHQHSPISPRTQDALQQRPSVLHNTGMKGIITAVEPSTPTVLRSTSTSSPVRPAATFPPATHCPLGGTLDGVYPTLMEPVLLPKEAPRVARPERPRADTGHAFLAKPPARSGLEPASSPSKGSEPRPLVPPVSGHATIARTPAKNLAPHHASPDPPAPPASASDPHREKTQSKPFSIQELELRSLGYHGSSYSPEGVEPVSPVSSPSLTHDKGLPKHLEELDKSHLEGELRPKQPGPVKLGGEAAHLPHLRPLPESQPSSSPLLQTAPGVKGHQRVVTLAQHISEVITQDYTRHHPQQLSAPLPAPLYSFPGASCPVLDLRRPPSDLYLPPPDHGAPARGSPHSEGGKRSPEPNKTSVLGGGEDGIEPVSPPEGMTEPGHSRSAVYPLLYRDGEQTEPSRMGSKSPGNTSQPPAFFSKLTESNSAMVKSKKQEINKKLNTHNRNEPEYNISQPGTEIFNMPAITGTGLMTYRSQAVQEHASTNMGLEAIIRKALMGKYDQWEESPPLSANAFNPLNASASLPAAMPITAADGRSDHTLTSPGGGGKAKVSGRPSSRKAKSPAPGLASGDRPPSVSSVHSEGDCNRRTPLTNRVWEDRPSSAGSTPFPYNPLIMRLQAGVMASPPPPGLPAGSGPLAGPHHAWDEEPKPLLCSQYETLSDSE
# Histone deacetylase 8 = target: T3, Histone deacetylase 8 (Homo sapiens, UniProt Q9BY41); experiment: Inhibition of recombinant human full length C-terminal His-tagged HDAC8 expressed in baculovirus infected insect cells measured after 40 mins by HDAC-Glo1/2 luminescent assay
# T3 sequence (Q9BY41 whole entry): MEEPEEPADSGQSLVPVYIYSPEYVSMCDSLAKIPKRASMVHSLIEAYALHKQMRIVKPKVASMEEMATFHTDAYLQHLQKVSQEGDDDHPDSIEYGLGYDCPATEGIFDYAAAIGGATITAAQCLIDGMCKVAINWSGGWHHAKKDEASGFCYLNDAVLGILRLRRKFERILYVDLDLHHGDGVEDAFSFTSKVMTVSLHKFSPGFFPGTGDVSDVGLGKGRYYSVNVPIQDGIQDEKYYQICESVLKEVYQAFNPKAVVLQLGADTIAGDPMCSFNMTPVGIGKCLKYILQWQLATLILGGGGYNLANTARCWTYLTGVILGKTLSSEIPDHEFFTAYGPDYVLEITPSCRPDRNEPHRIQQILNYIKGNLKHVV
# [5] = target: T4, Protein deacetylase HDAC6 (Homo sapiens) (UniProt Q9UBN7); experiment: Inhibition of HDAC6 in human BE(2)-C cells assessed as increase in tubulin acetylation at 10 uM measured after 24 hrs by Western blot analysis; format: cell-based
# T4 sequence (whole entry): T2 sequence (Q9UBN7 whole entry)
# Method in brief: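 In the neuroblastoma BE(2)-C line, HDAC6 inhibition is read as tubulin acetylation by Western blot, comparing acetylated tubulin with total tubulin.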
Structure (SMILES),pIC50 [1],pIC50 [2],pIC50 [3],pIC50 (Histone deacetylase 1),pIC50 (Histone deacetylase 2),pIC50 [4],pIC50 (Histone deacetylase 8),inhibition [5]
CC(C)(C)OC(=O)NCc1cn(Cc2ccc(C(=O)NO)cc2)c2ccccc12,6.80,6.60,7.10,–,–,–,–,–
O=C(NO)c1ccc(Cn2cc(CCO)c3ccccc32)cc1,7.10,6.70,7.50,–,–,–,–,–
CN(C)CCc1cn(Cc2ccc(C(=O)NO)cc2)c2ccccc12,7.70,7.60,–,–,–,–,–,–
O=C(NO)c1ccc(Cn2c3c(c4ccccc42)CSCC3)cc1,6.50,6.40,6.90,–,–,–,–,–
CC(C)(C)c1cc2ccccc2n1Cc1ccc(C(=O)NO)cc1,5.30,< 4.40,5.70,–,–,–,–,Active
O=C(NO)c1ccc(Cn2ccc3ccccc32)cc1,7.20,6.80,7.20,–,–,–,–,–
CC(C)(C)OC(=O)Nc1ccc(-c2cc(C(=O)NCCCCCCC(=O)NO)no2)cc1,6.50,6.10,–,–,–,–,–,–
O=C(NO)c1ccc(Cn2c3c(c4ccccc42)CCCC3)cc1,6.00,5.60,7.20,–,–,–,–,–
C#Cc1cccc(Nc2ncnc3cc(OC)c(OCCCCCCC(=O)NO)cc23)c1 [CUDC-101],6.90,6.40,–,–,–,–,–,–
CN(C)Cc1cn(Cc2ccc(C(=O)NO)cc2)c2ccccc12,8.30,8.40,6.80,6.00,5.20,6.20,6.40,–
O=C(CCCCCCNC(=O)c1cnc(N(c2ccccc2)c2ccccc2)nc1)NO [RICOLINOSTAT],6.90,5.80,–,–,–,–,–,–

# Results, then the molecule that gave them:
pIC50 [1],pIC50 [2],pIC50 [3],pIC50 (Histone deacetylase 1),pIC50 (Histone deacetylase 2),pIC50 [4],pIC50 (Histone deacetylase 8),inhibition [5],Structure (SMILES)
8.40,8.40,6.80,6.10,5.20,6.40,6.50,–,O=C(NO)c1ccc(Cn2cc(CN3CCCC3)c3ccccc32)cc1
7.60,7.30,7.10,6.20,5.50,6.30,6.40,–,Cn1cncc1-c1cn(Cc2ccc(C(=O)NO)cc2)c2ccccc12
6.20,6.00,7.70,5.80,5.10,5.90,6.10,–,O=C(NO)c1ccc(Cn2c3c(c4ccccc42)COCC3)cc1
8.00,7.40,–,–,–,–,–,–,Cn1cc(CNCC2CCN(c3ncc(C(=O)NO)cn3)CC2)c2ccccc21 [QUISINOSTAT]
7.10,6.50,–,–,–,–,–,–,O=C(NO)c1ccc(CC(=O)N(CCO)c2ccccc2)cc1
6.70,6.80,7.20,5.50,4.60,5.40,5.40,–,CN1CCc2c(n(Cc3ccc(C(=O)NO)cc3)c3ccccc23)C1
8.30,8.30,6.90,6.50,5.70,6.80,6.40,–,CN1CCCC1c1cn(Cc2ccc(C(=O)NO)cc2)c2ccccc12 (racemic)
5.70,5.40,7.40,–,–,–,–,–,O=C(NO)c1ccc(Cn2c3ccccc3c3ccccc32)cc1
6.50,6.20,7.50,5.60,4.90,5.50,5.80,–,Cc1c(C)n(Cc2ccc(C(=O)NO)cc2)c2ccccc12
7.70,–,6.90,5.90,5.10,6.10,6.10,–,CN(C)Cc1nn(Cc2ccc(C(=O)NO)cc2)c2ccccc12
6.30,5.70,7.10,–,–,–,–,–,CC(=O)N1CCc2c(c3ccccc3n2Cc2ccc(C(=O)NO)cc2)C1
6.90,6.70,7.20,–,–,–,–,–,COCCc1cn(Cc2ccc(C(=O)NO)cc2)c2ccccc12
